The structures appear in SMILES notation. pIC50: −log10 of the molar value. Calls of active or inactive are those of the source. No cut-off for these calls is given here.

The term ΔTm denotes the shift of the melting midpoint relative to a reference. What is called pIC50 is the IC50 on a negative log10 scale, so that one unit is a factor of ten.

In experiment [1] the target is HTH-type transcriptional regulator EthR (Mycobacterium smegmatis (strain ATCC 700084 / mc(2)155)) (UniProt A0R666). The experiment is described as follows: Binding affinity to Mycobacterium smegmatis mc2 155 EthR assessed as protein thermal unfolding at 20 uM by SYPRO Orange dye based thermal shift assay. Particulars: Mycolicibacterium smegmatis MC2 155. A digest of the protocol:
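Purified EthR (10 μM final) was mixed with 20 μM ligand, 2.5× SYPRO Orange and 1% DMSO in EthR buffer. Samples were heated from 37 to 85 °C at 0.04 °C/s in a qPCR instrument, with fluorescence read at Ex/Em 465/510 nm. Tm was taken as the sigmoid inflection, and ΔTm as holo minus apo Tm. Values are the mean of two experiments.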

For experiment [2], the target named is HTH-type transcriptional regulator EthR (Mycobacterium tuberculosis) (UniProt P9WMC1). The experiment is described as follows: Inhibition of EthR in Mycobacterium tuberculosis H37Rv-GFP infected in mouse Raw 264.7 cells assessed as boosting of 0.1 uM ethionamide-induced microbial growth inhibition at 10 uM by automated fluorescent confocal microscopy. Type of experiment: cell-based.

Experiment [3] addresses HTH-type transcriptional regulator EthR (Mycobacterium smegmatis (strain ATCC 700084 / mc(2)155), UniProt A0R666). Put plainly: Inhibition at EthR in Mycobacterium smegmatis mc2 155 assessed as reactivation of beta-glucuronidase activity measured over 48 hrs by Spectrophotometry. Details: species or system Mycolicibacterium smegmatis MC2 155. In a few lines: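 The reporter was M. smegmatis mc²155 carrying P1 (single-copy, hsp60-driven ethR overexpression) and P2 (uidA under the ethA promoter/operator). Culture at OD600 0.2 was mixed with MUG and compound in 10% DMSO solution. MU fluorescence (ex 390/[…]) was read at 0, 24 and 48 h at 37 °C. IC50 came from dose–response; the P2-only strain served as positive control.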

The test system of experiment [4] is Mycobacterium tuberculosis. The experiment is described as follows: Antituberculosis activity against Mycobacterium tuberculosis H37Rv-GFP infected in mouse Raw 264.7 cells assessed as microbial growth inhibition at 10 uM by automated fluorescent confocal microscopy. Type of experiment: functional, organism-based. In a few lines:
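Raw264.7 macrophages were infected with H37Rv-GFP (MOI 1:1, 2 h, 37 °C, shaking). Extracellular bacilli were killed with 20 μM amikacin for 1 h, then infected cells were incubated with compound at 10 μM alone for 5 days (37 °C, 5% CO2). After SYTO 60 staining, confocal imaging (488/635 nm) gave the percentage of infected cells; values are the average of two replicates.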

Chain of HTH-type transcriptional regulator EthR (Mycobacterium smegmatis (strain ATCC 700084 / mc(2)155)) (A0R666 whole entry): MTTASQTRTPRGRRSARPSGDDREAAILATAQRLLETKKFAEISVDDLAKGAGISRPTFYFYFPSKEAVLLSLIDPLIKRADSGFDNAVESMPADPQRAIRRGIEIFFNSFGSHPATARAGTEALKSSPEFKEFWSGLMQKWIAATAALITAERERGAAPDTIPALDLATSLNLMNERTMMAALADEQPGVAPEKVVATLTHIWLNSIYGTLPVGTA
Chain of HTH-type transcriptional regulator EthR (Mycobacterium smegmatis (strain ATCC 700084 / mc(2)155), UniProt A0R666) (A0R666 whole entry): as above
Chain of HTH-type transcriptional regulator EthR (Mycobacterium tuberculosis) (P9WMC1 whole entry): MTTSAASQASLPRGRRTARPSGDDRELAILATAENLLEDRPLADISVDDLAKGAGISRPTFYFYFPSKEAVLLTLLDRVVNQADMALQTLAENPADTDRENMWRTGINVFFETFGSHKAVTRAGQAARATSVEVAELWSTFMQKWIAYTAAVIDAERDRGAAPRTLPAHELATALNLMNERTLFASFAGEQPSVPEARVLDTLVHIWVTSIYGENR

In the case of `COc1cccc(NC(=O)COc2ccc(C(F)(F)F)cc2)c1`, the ΔTm in experiment [1] was found to be 5 °C. In addition, the growth inhibition (GI) in experiment [2] was -1.5%.

In the case of `O=C(CCl)Nc1ccc(-c2nc3ccccc3s2)cc1`, the inhibition entry in experiment [1] is “Active”.

Turning to `COc1cccc(OCC(=O)Nc2ccc(-c3ccccc3)cc2)c1`, the ΔTm in experiment [1] was found to be 7 °C. For the same compound, the growth inhibition (GI) in experiment [2] is -2.9%.

Consider `N#Cc1cccc(NC(=O)COc2cccc(Oc3ccccc3)c2)c1`, for which the ΔTm in experiment [1] amounted to 5.7 °C. Also, in experiment [2], the growth inhibition (GI) was -7.2%.

Regarding `CCOc1ccc(NC(=O)CCl)c(Oc2ccccc2)c1`, the inhibition entry in experiment [1] is “inactive”.

With `O=C(COc1ccc(Cl)cc1)Nc1ccc(Cl)c(Cl)c1`, the ΔTm in experiment [1] was determined as 6.9 °C. Besides, the growth inhibition (GI) in experiment [2] was -17.9%.

For `COc1cccc(OCC(=O)Nc2ccc(Oc3ccccc3)cc2)c1`, the ΔTm in experiment [1] was found to be 6.7 °C. Moreover, in experiment [2], the growth inhibition (GI) is -17.5%.

As for `O=C(COc1ccc(C(F)(F)F)cc1)Nc1ccc(Cl)c(Cl)c1`, the ΔTm in experiment [1] is 8.1 °C. In addition, the growth inhibition (GI) in experiment [2] is -8.4%.

On to `O=C(CCl)Nc1ccc(Cl)c(Cl)c1`, for which the inhibition result in experiment [1] was “Active”.

Regarding `O=C(CCl)N1CCCc2ccccc21`, the inhibition entry in experiment [1] was “Active”.

As for `Oc1ccc(C(F)(F)F)cc1`, in experiment [1], the inhibition entry was “Active”.

`COc1ccccc1NC(=O)CCl`: in experiment [1], the inhibition result is “inactive”.

Turning to `O=C(CCl)Nc1ccc2c(c1)OCO2`, the inhibition result in experiment [1] is “Active”.

As to `COc1ccc(N(C)C(=O)CCl)cc1`, the inhibition entry in experiment [1] is “Active”.

As to `COc1cccc(OCC(=O)Nc2ccc3nc(C)ccc3c2)c1`, the ΔTm in experiment [1] amounted to 6.6 °C. For the same compound, the growth inhibition (GI) in experiment [2] was 6.5%.

Consider `O=C(COc1cccc(Oc2ccccc2)c1)Nc1ccc(Cl)c(Cl)c1`, for which the ΔTm in experiment [1] was 8.9 °C. Besides, in experiment [2], the growth inhibition (GI) is -1.6%.

With `Cc1ccc(OCC(=O)Nc2ccc(-c3nc4ncccc4o3)cc2)c(C)c1`, in experiment [3], the pIC50 is > 5.00.

In the case of `Cc1ccc2cc(NC(=O)COc3ccccc3F)ccc2n1`, in experiment [1], the ΔTm worked out at 5.1 °C. Moreover, in experiment [2], the growth inhibition (GI) amounted to 83.2%.

Take `Cc1ccc(OCC(=O)Nc2ccc(Cl)c(Cl)c2)cc1`: the ΔTm in experiment [1] was found to be 6.8 °C. Moreover, in experiment [2], the growth inhibition (GI) is -10.4%.

On to `O=C(COc1ccc(Cl)cc1Cl)Nc1ccc2nc3n(c(=O)c2c1)CCCC3`, for which the pIC50 in experiment [3] is > 5.00.

In the case of `N#Cc1ccc(NC(=O)COc2cccc(Oc3ccccc3)c2)cc1`, in experiment [1], the ΔTm amounted to 6.7 °C. The growth inhibition (GI) in experiment [2] was -8.9%.

As to `COc1cccc(SCC(=O)Nc2ccc(-c3nc4ccccc4s3)cc2)c1`, in experiment [1], the ΔTm stood at 6.2 °C.

For the compound `Oc1cccc(Oc2ccccc2)c1`, the inhibition entry in experiment [1] was “Active”.

Consider `COc1cccc(OCC(=O)Nc2ccc(Cl)c(Cl)c2)c1`, for which the ΔTm in experiment [1] was found to be 6.8 °C. Also, the growth inhibition (GI) in experiment [2] came out at 26.7%.

As for `COc1ccc(OCC(=O)Nc2ccc(Cl)c(Cl)c2)cc1`, the ΔTm in experiment [1] amounted to 6.1 °C. In addition, the growth inhibition (GI) in experiment [2] was -0.6%.

Consider `O=C(COc1ccc(F)c(F)c1)Nc1ccc(Oc2ccccc2)cc1`, for which the ΔTm in experiment [1] turned out to be 5.7 °C. Moreover, the growth inhibition (GI) in experiment [2] was -13.5%.

As to `O=C(CCl)N(Cc1ccccc1)c1ccccc1`, in experiment [1], the inhibition entry is “inactive”.

Turning to `O=C(COc1ccc(-c2ccccc2)cc1)Nc1ccc2c(c1)OCO2`, the ΔTm in experiment [1] came out at 7 °C. The growth inhibition (GI) in experiment [2] was -3%.

As to `O=C(COc1ccc(F)c(F)c1)Nc1ccc(C(F)(F)F)cc1`, the ΔTm in experiment [1] amounted to 5.6 °C. For the same compound, the growth inhibition (GI) in experiment [2] is -12.5%.

For the compound `COc1cccc(OCC(=O)Nc2ccc(-c3nc4ccccc4s3)cc2)c1`, the “growth inhibition (GI)” value in experiment [4] was “inactive”. Further, the ΔTm in experiment [1] is 9.9 °C. Also, the growth inhibition (GI) in experiment [2] stood at 67.6%.

For the compound `O=C(CCl)N(c1ccccc1)C1CCCCC1`, the inhibition result in experiment [1] was “inactive”.

On to `O=C(COc1ccc(Cl)c(Cl)c1)Nc1ccc(C(F)(F)F)cc1`, for which the ΔTm in experiment [1] stood at 7.5 °C. The growth inhibition (GI) in experiment [2] was -5.4%.

On to `COc1ccc(NC(=O)CCl)cc1`, for which the inhibition result in experiment [1] was “Active”.

Take `O=C(COc1cccc(Oc2ccccc2)c1)Nc1ccccc1`: the ΔTm in experiment [1] was determined as 6.1 °C. In addition, the growth inhibition (GI) in experiment [2] is 2.2%.

In the case of `O=C(COc1ccc(C(F)(F)F)cc1)Nc1ccc2c(c1)OCO2`, the ΔTm in experiment [1] is 6.2 °C. The growth inhibition (GI) in experiment [2] is 1.4%.

For `COc1cccc(OCC(=O)Nc2ccc(Cl)cc2)c1`, the ΔTm in experiment [1] is 6.1 °C. In addition, in experiment [2], the growth inhibition (GI) is 92.6%.

For the compound `Cc1ccc2cc(NC(=O)CCl)ccc2n1`, the inhibition result in experiment [1] is “Active”.

Turning to `CN(C(=O)CCl)c1ccccc1`, the inhibition result in experiment [1] is “Active”.

For the compound `O=C(CCl)Nc1ccccc1-c1ccccc1`, the inhibition entry in experiment [1] was “inactive”.

As for `N#Cc1cccc(OCC(=O)Nc2ccc(-c3nc4ccccc4s3)cc2)c1`, the ΔTm in experiment [1] was 8.1 °C. Further, the growth inhibition (GI) in experiment [2] is 53.4%.

Consider `O=C(CCl)Nc1ccccc1`, for which the inhibition entry in experiment [1] is “Active”.

Consider `O=C(CCl)Nc1ccc(Oc2ccccc2)cc1`, for which the inhibition entry in experiment [1] is “Active”.

On to `Cc1ccc(-n2nc3ccc(NC(=O)COc4ccccc4C)cc3n2)cc1`, for which, in experiment [1], the ΔTm amounted to 6.4 °C. In experiment [2], the growth inhibition (GI) turned out to be 10.9%. Besides, the pIC50 in experiment [3] was 5.54.

In the case of `O=C(COc1cccc(Oc2ccccc2)c1)Nc1ccc2c(c1)OCO2`, the ΔTm in experiment [1] turned out to be 8.2 °C. The growth inhibition (GI) in experiment [2] is 5.7%.

Turning to `COc1cccc(O)c1`, the inhibition entry in experiment [1] is “Active”.

For the origin of these results see ChEMBL document CHEMBL2163226, “Discovery of novel N-phenylphenoxyacetamide derivatives as EthR inhibitors and ethionamide boosters by combining high-throughput screening and synthesis” (J Med Chem, 2012).
